Reference: ChEMBL document CHEMBL3407339, “A novel series of thiazolyl-pyrazoline derivatives: synthesis and evaluation of antifungal activity, cytotoxicity and genotoxicity” (Eur J Med Chem, 2015)
Converted amounts (≈) assume the structure as drawn.

Legend:
Nakaseomyces glabratus = assay: Antifungal activity against Candida glabrata clinical isolate after 48 hrs by broth microdilution assay; assay type: functional
Outline: (§1)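 Broth microdilution of DMSO stocks serially diluted in sterile water (4 to 0.0039 mg/mL). Yeasts grown on SDA at 37 °C for 24 h, suspended in double-strength PDB at 10⁵ spores/mL. Incubated at 37 °C for 48 h, then sprayed with 0.5% aqueous TTC. MIC = lowest concentration inhibiting visible growth. Ketoconazole reference.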

Candida albicans = assay: Antifungal activity against Candida albicans ATCC 90028 after 48 hrs by broth microdilution assay; assay type: functional; details: ATCC 90028, 48 h; outline: as §1
Candida tropicalis = assay: Antifungal activity against Candida tropicalis NRLL Y 12968 after 48 hrs by broth microdilution assay; assay type: functional; details: NRLL Y 12968, 48 h; outline: as §1
Pichia kudriavzevii = assay: Antifungal activity against Candida krusei NRLL Y 7179 after 48 hrs by broth microdilution assay; assay type: functional; details: NRLL Y 7179, 48 h; outline: as §1
[Candida] zeylanoides = Antifungal activity against Candida zeylanoides NRLL Y 1774 after 48 hrs by broth microdilution assay; assay type: functional; details: Dujonia zeylanoides, NRLL Y 1774, 48 h; outline: as §1
Candida parapsilosis = assay: Antifungal activity against Candida parapsilosis NRLL Y 12696 after 48 hrs by broth microdilution assay; assay type: functional; details: Lodderomyces parapsilosis, NRLL Y 12696, 48 h; outline: as §1
Aspergillus flavus = assay: Antifungal activity against Aspergillus flavus NRRL 980 after 72 hrs by broth microdilution assay; assay type: functional; details: NRRL 980, 72 h
Outline: (§2)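 Compounds dissolved in DMSO, diluted in sterile distilled water from 4 to 0.0039 mg/mL. Molds grown on PDA at 25 °C for 5 days, suspended in double-strength PDB at 10⁵ spores/mL. Incubated at 25 °C for 72 h; mycelial growth read under stereo microscope. MIC = lowest concentration inhibiting visible growth. Ketoconazole reference.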

Aspergillus niger = assay: Antifungal activity against Aspergillus niger ATCC 1094 after 72 hrs by broth microdilution assay; assay type: functional; details: ATCC 1094, 72 h; outline: as §2
Aspergillus parasiticus = assay: Antifungal activity against Aspergillus parasiticus NRRL 465 after 72 hrs by broth microdilution assay; assay type: functional; details: NRRL 465, 72 h; outline: as §2
Fusarium solani = assay: Antifungal activity against Fusarium solani NRRL 13414 after 72 hrs by broth microdilution assay; assay type: functional; details: NRRL 13414, 72 h; outline: as §2
Salmonella typhimurium [1] = assay: Mutagenicity in Salmonella typhimurium TA98 at 0.156 mg/ml after 48 hrs by AMES MPF assay in presence of Sprague-Dawley rat liver microsomal S9 fraction relative to baseline; assay type: toxicity, organism-based; details: salmonella enterica subsp. enterica serovar typhimurium
Outline: (§3)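 Ames MPF fluctuation test with TA98/TA100. Overnight cultures (37 °C, 14–16 h) mixed with exposure medium; ±Aroclor-1254-induced rat liver S9 (final 4.5% v/v). Compounds in DMSO, 0.156–5 mg/mL. 90 min exposure at 37 °C, then indicator medium; 48 wells per concentration, 48 h at 37 °C, in triplicate. Yellow wells counted; fold induction over baseline (mean + 1 SD of zero-dose control).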

Salmonella typhimurium [2] = assay: Mutagenicity in Salmonella typhimurium TA98 at 0.3125 mg/ml after 48 hrs by AMES MPF assay in presence of Sprague-Dawley rat liver microsomal S9 fraction relative to baseline; assay type: toxicity, organism-based; details: salmonella enterica subsp. enterica serovar typhimurium; outline: as §3
Salmonella typhimurium [3] = assay: Mutagenicity in Salmonella typhimurium TA98 at 0.625 mg/ml after 48 hrs by AMES MPF assay in presence of Sprague-Dawley rat liver microsomal S9 fraction relative to baseline; assay type: toxicity, organism-based; details: salmonella enterica subsp. enterica serovar typhimurium; outline: as §3
Salmonella typhimurium [4] = assay: Mutagenicity in Salmonella typhimurium TA98 at 1.25 mg/ml after 48 hrs by AMES MPF assay in presence of Sprague-Dawley rat liver microsomal S9 fraction relative to baseline; assay type: toxicity, organism-based; details: salmonella enterica subsp. enterica serovar typhimurium; outline: as §3
Salmonella typhimurium [5] = assay: Mutagenicity in Salmonella typhimurium TA98 at 2.5 mg/ml after 48 hrs by AMES MPF assay in presence of Sprague-Dawley rat liver microsomal S9 fraction relative to baseline; assay type: toxicity, organism-based; details: salmonella enterica subsp. enterica serovar typhimurium; outline: as §3
Salmonella typhimurium [6] = assay: Mutagenicity in Salmonella typhimurium TA98 at 5 mg/ml after 48 hrs by AMES MPF assay in presence of Sprague-Dawley rat liver microsomal S9 fraction relative to baseline; assay type: toxicity, organism-based; details: salmonella enterica subsp. enterica serovar typhimurium; outline: as §3
Salmonella typhimurium [7] = assay: Mutagenicity in Salmonella typhimurium TA98 at 0.156 mg/ml after 48 hrs by AMES MPF assay in absence of Sprague-Dawley rat liver microsomal S9 fraction relative to baseline; assay type: toxicity, organism-based; details: salmonella enterica subsp. enterica serovar typhimurium; outline: as §3
Salmonella typhimurium [8] = assay: Mutagenicity in Salmonella typhimurium TA98 at 0.3125 mg/ml after 48 hrs by AMES MPF assay in absence of Sprague-Dawley rat liver microsomal S9 fraction relative to baseline; assay type: toxicity, organism-based; details: salmonella enterica subsp. enterica serovar typhimurium; outline: as §3
Salmonella typhimurium [9] = assay: Mutagenicity in Salmonella typhimurium TA98 at 0.625 mg/ml after 48 hrs by AMES MPF assay in absence of Sprague-Dawley rat liver microsomal S9 fraction relative to baseline; assay type: toxicity, organism-based; details: salmonella enterica subsp. enterica serovar typhimurium; outline: as §3
Salmonella typhimurium [10] = assay: Mutagenicity in Salmonella typhimurium TA98 at 1.25 mg/ml after 48 hrs by AMES MPF assay in absence of Sprague-Dawley rat liver microsomal S9 fraction relative to baseline; assay type: toxicity, organism-based; details: salmonella enterica subsp. enterica serovar typhimurium; outline: as §3
Salmonella typhimurium [11] = assay: Mutagenicity in Salmonella typhimurium TA98 at 2.5 mg/ml after 48 hrs by AMES MPF assay in absence of Sprague-Dawley rat liver microsomal S9 fraction relative to baseline; assay type: toxicity, organism-based; details: salmonella enterica subsp. enterica serovar typhimurium; outline: as §3
Salmonella typhimurium [12] = assay: Mutagenicity in Salmonella typhimurium TA98 at 5 mg/ml after 48 hrs by AMES MPF assay in absence of Sprague-Dawley rat liver microsomal S9 fraction relative to baseline; assay type: toxicity, organism-based; details: salmonella enterica subsp. enterica serovar typhimurium; outline: as §3
Salmonella typhimurium [13] = assay: Mutagenicity in Salmonella typhimurium TA100 at 0.156 mg/ml after 48 hrs by AMES MPF assay in presence of Sprague-Dawley rat liver microsomal S9 fraction relative to baseline; assay type: toxicity, organism-based; details: salmonella enterica subsp. enterica serovar typhimurium; outline: as §3
Salmonella typhimurium [14] = assay: Mutagenicity in Salmonella typhimurium TA100 at 0.3125 mg/ml after 48 hrs by AMES MPF assay in presence of Sprague-Dawley rat liver microsomal S9 fraction relative to baseline; assay type: toxicity, organism-based; details: salmonella enterica subsp. enterica serovar typhimurium; outline: as §3
Salmonella typhimurium [15] = assay: Mutagenicity in Salmonella typhimurium TA100 at 0.625 mg/ml after 48 hrs by AMES MPF assay in presence of Sprague-Dawley rat liver microsomal S9 fraction relative to baseline; assay type: toxicity, organism-based; details: salmonella enterica subsp. enterica serovar typhimurium; outline: as §3
Salmonella typhimurium [16] = assay: Mutagenicity in Salmonella typhimurium TA100 at 1.25 mg/ml after 48 hrs by AMES MPF assay in presence of Sprague-Dawley rat liver microsomal S9 fraction relative to baseline; assay type: toxicity, organism-based; details: salmonella enterica subsp. enterica serovar typhimurium; outline: as §3
Salmonella typhimurium [17] = assay: Mutagenicity in Salmonella typhimurium TA100 at 2.5 mg/ml after 48 hrs by AMES MPF assay in presence of Sprague-Dawley rat liver microsomal S9 fraction relative to baseline; assay type: toxicity, organism-based; details: salmonella enterica subsp. enterica serovar typhimurium; outline: as §3
Salmonella typhimurium [18] = assay: Mutagenicity in Salmonella typhimurium TA100 at 5 mg/ml after 48 hrs by AMES MPF assay in presence of Sprague-Dawley rat liver microsomal S9 fraction relative to baseline; assay type: toxicity, organism-based; details: salmonella enterica subsp. enterica serovar typhimurium; outline: as §3
Salmonella typhimurium [19] = assay: Mutagenicity in Salmonella typhimurium TA100 at 0.156 mg/ml after 48 hrs by AMES MPF assay in absence of Sprague-Dawley rat liver microsomal S9 fraction relative to baseline; assay type: toxicity, organism-based; details: salmonella enterica subsp. enterica serovar typhimurium; outline: as §3
Salmonella typhimurium [20] = assay: Mutagenicity in Salmonella typhimurium TA100 at 0.3125 mg/ml after 48 hrs by AMES MPF assay in absence of Sprague-Dawley rat liver microsomal S9 fraction relative to baseline; assay type: toxicity, organism-based; details: salmonella enterica subsp. enterica serovar typhimurium; outline: as §3
Salmonella typhimurium [21] = assay: Mutagenicity in Salmonella typhimurium TA100 at 0.625 mg/ml after 48 hrs by AMES MPF assay in absence of Sprague-Dawley rat liver microsomal S9 fraction relative to baseline; assay type: toxicity, organism-based; details: salmonella enterica subsp. enterica serovar typhimurium; outline: as §3
Salmonella typhimurium [22] = assay: Mutagenicity in Salmonella typhimurium TA100 at 1.25 mg/ml after 48 hrs by AMES MPF assay in absence of Sprague-Dawley rat liver microsomal S9 fraction relative to baseline; assay type: toxicity, organism-based; details: salmonella enterica subsp. enterica serovar typhimurium; outline: as §3
Salmonella typhimurium [23] = assay: Mutagenicity in Salmonella typhimurium TA100 at 2.5 mg/ml after 48 hrs by AMES MPF assay in absence of Sprague-Dawley rat liver microsomal S9 fraction relative to baseline; assay type: toxicity, organism-based; details: salmonella enterica subsp. enterica serovar typhimurium; outline: as §3
Salmonella typhimurium [24] = assay: Mutagenicity in Salmonella typhimurium TA100 at 5 mg/ml after 48 hrs by AMES MPF assay in absence of Sprague-Dawley rat liver microsomal S9 fraction relative to baseline; assay type: toxicity, organism-based; details: salmonella enterica subsp. enterica serovar typhimurium; outline: as §3
A549 = assay: Antiproliferative activity against human A549 cells after 24 hrs by XTT assay; assay type: functional, cell-based; details: A549, 24 h
Outline: (§4)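 A549 cells in RPMI and NIH/3T3 cells in DMEM, each with fetal calf serum, antibiotics and 7.5% NaHCO₃, at 37 °C, 5% CO₂. Seeded at 20,000 cells/well, 24 h, then compounds added in medium at 500–3.9 doses (final DMSO <0.1%) for 24 h. XTT read after 3 h at 480 nm (ref 680 nm). IC₅₀ by non-linear regression; triplicates; cisplatin control.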

[25] = Cytotoxicity against mouse NIH/3T3 cells after 24 hrs by XTT assay; assay type: cell-based; details: NIH3T3, 24 h; outline: as §4

Fc1ccc(C2CC(c3ccc(Cl)s3)=NN2c2nc(-c3ccc(C(F)(F)F)cc3)cs2)cc1 (stereo unspecified)
MIC (Nakaseomyces glabratus): 125 µg/mL (≈ 246 µM)
MIC (Candida albicans): 500 µg/mL (≈ 984 µM)
MIC (Candida tropicalis): 500 µg/mL (≈ 984 µM)
MIC (Pichia kudriavzevii): 1000 µg/mL (≈ 1970 µM)
MIC ([Candida] zeylanoides): 500 µg/mL (≈ 984 µM)
MIC (Candida parapsilosis): 500 µg/mL (≈ 984 µM)
MIC (Aspergillus flavus): 125 µg/mL (≈ 246 µM)
MIC (Aspergillus niger): 250 µg/mL (≈ 492 µM)
MIC (Aspergillus parasiticus): 250 µg/mL (≈ 492 µM)
MIC (Fusarium solani): 250 µg/mL (≈ 492 µM)
fold change (FC) (Salmonella typhimurium [1]): 0.87
fold change (FC) (Salmonella typhimurium [2]): 0.55
fold change (FC) (Salmonella typhimurium [3]): 1.09
fold change (FC) (Salmonella typhimurium [4]): 0.22
fold change (FC) (Salmonella typhimurium [5]): 0.33
fold change (FC) (Salmonella typhimurium [6]): 0.98
fold change (FC) (Salmonella typhimurium [7]): 0
fold change (FC) (Salmonella typhimurium [8]): 0.33
fold change (FC) (Salmonella typhimurium [9]): 0.67
fold change (FC) (Salmonella typhimurium [10]): 0.67
fold change (FC) (Salmonella typhimurium [11]): 0
fold change (FC) (Salmonella typhimurium [12]): 0.67
fold change (FC) (Salmonella typhimurium [13]): 2.08
fold change (FC) (Salmonella typhimurium [14]): 2.31
fold change (FC) (Salmonella typhimurium [15]): 2.54
fold change (FC) (Salmonella typhimurium [16]): 2.77
fold change (FC) (Salmonella typhimurium [17]): 2.31
fold change (FC) (Salmonella typhimurium [18]): 2.31
fold change (FC) (Salmonella typhimurium [19]): 0.67
fold change (FC) (Salmonella typhimurium [20]): 1
fold change (FC) (Salmonella typhimurium [21]): 1.33
fold change (FC) (Salmonella typhimurium [22]): 3
fold change (FC) (Salmonella typhimurium [23]): 1.33
fold change (FC) (Salmonella typhimurium [24]): 2.67
IC50 (A549): > 500 µg/mL
IC50 [25]: > 500 µg/mL
